We go through 21 compounds from ChEMBL document CHEMBL1133968, “Glutamyl-gamma-boronate inhibitors of bacterial Glu-tRNA(Gln) amidotransferase” (Bioorg Med Chem Lett, 2001).

Converted amounts (≈) assume the structure as drawn. A value given as a limit tells only on which side of the number the result lay.

In general, IC50 refers to the concentration that gives 50% inhibition. The term MIC denotes the lowest concentration found to suppress growth. A high value points to a need for much substance.

Assay [1] concerns the target T1, Aspartyl/glutamyl-tRNA(Asn/Gln) amidotransferase subunit A (Streptococcus pyogenes serotype M1, UniProt Q99YC0). Description: In vitro inhibitory concentration against transferase activity of bacterial Glu-tRNA-Gln […] (Glu-AdT). In short, it runs like this: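 S. pyogenes Glu-AdT, Gln-dependent transferase reaction. Substrates were Glu-tRNAGln at >10×Km, ATP at 2×Km and Gln at 0.5×Km. Inhibitor titrated over […]. Enzyme pre-incubated 15 min with inhibitor, Glu-tRNAGln and ATP, then started with Gln. Buffer was 50 mM HEPES, 25 mM MgCl₂, 15 mM KCl, 1% DMSO, pH 7. IC50 determined in duplicate.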

Assay [2] concerns the target T1, Aspartyl/glutamyl-tRNA(Asn/Gln) amidotransferase subunit A. Description: In vitro inhibitory concentration against Glutaminase activity of bacterial Glu-tRNA-Gln […] (Glu-AdT). In short, it runs like this: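 S. pyogenes Glu-AdT, glutaminase-only reaction with no ATP or tRNA. Gln at 2×Km. Inhibitor titrated over […]. Enzyme pre-incubated 15 min with inhibitor, then started with Gln. Reaction buffer was 50 mM HEPES, 25 mM MgCl₂, 15 mM KCl, 1% DMSO, pH 7. IC50 determined in duplicate.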

A further assay deals with Enterococcus faecalis. Description: Tested for minimal growth inhibitory concentration against […] ATCC 29212. Type of assay: functional.
A short description of assay [3]: Tested for mammalian cellular toxicity expressed as IC50. It counts as functional.
The test system of assay [4] is Escherichia coli. Description: Minimum inhibitory concentration against Escherichia coli strain tolC. Type of assay: functional.
Assay [5] relates to Escherichia coli. Description: Minimum inhibitory concentration against Escherichia coli strain SM101. Type of assay: functional.
For the next assay, the system named is Streptococcus pneumoniae. Nature of the assay: Tested for minimal growth inhibitory concentration against Streptococcus pneumoniae ATCC 49619. Type of assay: functional.
For assay [6], the system named is Staphylococcus aureus. Description: Tested for minimal growth inhibitory concentration against Staphylococcus aureus ATCC 29213. It counts as functional.
In a further assay the test system is Streptococcus pyogenes. Nature of the assay: Tested for minimal growth inhibitory concentration against Streptococcus pyogenes ATCC 13709. Type of assay: functional.
A further assay relates to Helicobacter pylori. Description: Tested for minimal growth inhibitory concentration against Helicobacter pylori ATCC 43629. It counts as functional. In short, it runs like this:
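Broth dilution in Brain–Heart Infusion broth with 0.25% yeast extract and 10% horse serum. Inoculum was 6×10⁵ CFU per well, incubated 72 h at 37 °C under 10% CO₂. Highest concentration tested was 64. NCCLS-recommended control antibiotics tracked strain performance.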

Assay [7] deals with Staphylococcus aureus. Description: Tested for minimal growth inhibitory concentration against Staphylococcus aureus ATCC 4330. Type of assay: functional.
In assay [8] the test system is Staphylococcus epidermidis. Nature of the assay: Tested for minimal growth inhibitory concentration against Staphylococcus epidermidis ATCC 12228. It counts as functional.
Assay [9] has as its system Staphylococcus epidermidis. Nature of the assay: Tested for minimal growth inhibitory concentration against Staphylococcus epidermidis ATCC 51625. It counts as functional.
The test system of assay [10] is Staphylococcus aureus. Nature of the assay: Tested for minimal growth inhibitory concentration against Staphylococcus aureus ATCC 25923. Type of assay: functional.
In another assay the test system is Staphylococcus carnosus. Nature of the assay: Tested for minimal growth inhibitory concentration against Staphylococcus carnosus ATCC 51365. It counts as functional.

T1 sequence (Q99YC0 whole entry, looked up): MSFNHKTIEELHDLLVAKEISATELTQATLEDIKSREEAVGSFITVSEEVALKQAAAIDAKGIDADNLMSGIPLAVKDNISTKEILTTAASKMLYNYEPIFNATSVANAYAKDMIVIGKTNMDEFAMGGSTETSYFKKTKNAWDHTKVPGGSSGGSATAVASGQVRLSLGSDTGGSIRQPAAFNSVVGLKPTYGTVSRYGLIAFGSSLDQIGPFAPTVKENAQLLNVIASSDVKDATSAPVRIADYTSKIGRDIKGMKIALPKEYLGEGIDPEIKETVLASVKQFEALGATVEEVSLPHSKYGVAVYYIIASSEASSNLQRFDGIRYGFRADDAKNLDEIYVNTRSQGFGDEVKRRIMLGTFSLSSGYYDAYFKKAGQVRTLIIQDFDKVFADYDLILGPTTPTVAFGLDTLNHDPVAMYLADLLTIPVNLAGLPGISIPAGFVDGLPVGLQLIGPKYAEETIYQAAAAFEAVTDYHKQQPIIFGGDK

Turning to `CC1(C)C2CC[C@]3(C)OB(CCC[C@H](NC(=O)OCc4ccccc4)C(=O)O)O[C@]13C2`, the values for the IC50 in assay [1] and in assay [2] were above 20 µM and above 80 µM, respectively.

As to `CNC(=O)[C@@H](N)CCB1O[C@@]2(C)CCC3C[C@@]2(O1)C3(C)C`, the MIC against Enterococcus faecalis is above 64 µg/mL; in the assay on Escherichia coli [4] it was 64 µg/mL (≈ 218 µM); in the assay with Escherichia coli [5], 64 µg/mL (≈ 218 µM); in the assay on Streptococcus pneumoniae it was 32 µg/mL (≈ 109 µM); in the assay with Staphylococcus aureus [6], above 64 µg/mL; in the assay on Streptococcus pyogenes, 32 µg/mL (≈ 109 µM). The compound further returned an MIC with Helicobacter pylori above 64 µg/mL. Besides, the IC50 was above 100 µM in assay [3], 35 µM in assay [1] and above 80 µM in assay [2].

Consider `CNC(=O)CNC(=O)[C@@H](N)CCB1O[C@@]2(C)CCC3C[C@@]2(O1)C3(C)C`, for which the MIC against Enterococcus faecalis is 16 µg/mL (≈ 45.6 µM); in the assay on Staphylococcus aureus [7] it was above 64 µg/mL; in assay [8] it was above 64 µg/mL; in [9] it was above 64 µg/mL; in the assay on Staphylococcus aureus [10], above 64 µg/mL; against Staphylococcus carnosus it was above 64 µg/mL. The MIC in the assay on Streptococcus pneumoniae is 16 µg/mL (≈ 45.6 µM); in the assay with Staphylococcus aureus [6], above 64 µg/mL; against Streptococcus pyogenes, 8 µg/mL (≈ 22.8 µM); with Helicobacter pylori, 16 µg/mL (≈ 45.6 µM). Also, the results for the IC50 in assay [1] and in assay [2] were 20 µM and 40 µM, respectively.

`COC(=O)[C@@H](N)CCB(O)O`: the MIC was 3 µg/mL (≈ 18.6 µM) in the assay with Enterococcus faecalis; above 64 µg/mL against Staphylococcus aureus [7]; above 64 µg/mL in assay [8]; above 64 µg/mL in the assay with Escherichia coli [4]; above 64 µg/mL in assay [9]; above 64 µg/mL against Staphylococcus aureus [10]. The MIC against Escherichia coli [5] was above 64 µg/mL; against Staphylococcus carnosus it was above 64 µg/mL; in the assay on Streptococcus pneumoniae it was 2 µg/mL (≈ 12.4 µM); in the assay with Staphylococcus aureus [6], above 64 µg/mL; against Streptococcus pyogenes, 6 µg/mL (≈ 37.3 µM); against Helicobacter pylori, 32 µg/mL (≈ 199 µM). The IC50 in assay [3] is above 100 µM; in assay [1] it was 0.05 µM; in [2], 1.3 µM.

For `COC(=O)[C@H](CCCB1O[C@@]2(C)CCC3C[C@@]2(O1)C3(C)C)NC(=O)OCc1ccccc1`, the IC50 in [1] was above 20 µM; in assay [2], above 80 µM.

Regarding `CC1(C)C2CC[C@]3(C)OB(CC[C@H](NC(=O)OCc4ccccc4)C(=O)O)O[C@]13C2`, the MIC against Enterococcus faecalis, with Escherichia coli [4], in the assay on Escherichia coli [5], against Staphylococcus aureus [6], against Streptococcus pyogenes and against Helicobacter pylori was above 64 µg/mL throughout. The figures for the IC50 in assay [3] and in assay [2] were above 100 µM and above 80 µM, respectively.

On to `CC1(C)C2CC[C@]3(C)OB(CCCN)O[C@]13C2`, for which the minimum inhibitory concentration (MIC) in the assay on Enterococcus faecalis, in the assay on Escherichia coli [4], against Escherichia coli [5], against Staphylococcus aureus [6] and with Helicobacter pylori was above 64 µg/mL each time. The IC50 in assay [3] is above 100 µM; in assay [1], above 20 µM; in [2], above 80 µM.

As for `CC(C)(C)OC(=O)[C@@H](N)CCB1O[C@@]2(C)CCC3C[C@@]2(O1)C3(C)C`, the MIC against Enterococcus faecalis is above 64 µg/mL; against Escherichia coli [4] it was 8 µg/mL (≈ 23.7 µM); against Escherichia coli [5] it was 8 µg/mL (≈ 23.7 µM); against Staphylococcus aureus [6] it was above 64 µg/mL; in the assay with Streptococcus pyogenes, above 64 µg/mL; against Helicobacter pylori, above 64 µg/mL. For the same compound, the IC50 in [3] is above 100 µM; in assay [2], above 80 µM.

Regarding `CC1(C)C2CC[C@]3(C)OB(CC[C@H](N)C(=O)NS(=O)(=O)c4ccccc4)O[C@]13C2`, the IC50 in assay [1] amounted to 20 µM; in assay [2], 40 µM.

Turning to `COC(=O)[C@H](CCB1O[C@@]2(C)CCC3C[C@@]2(O1)C3(C)C)NC(=O)OCc1ccccc1`, the MIC against Enterococcus faecalis was above 64 µg/mL; against Escherichia coli [4], above 64 µg/mL; in the assay with Escherichia coli [5] it was above 64 µg/mL; against Staphylococcus aureus [6], above 64 µg/mL; in the assay on Streptococcus pyogenes, 64 µg/mL (≈ 149 µM); with Helicobacter pylori it was 32 µg/mL (≈ 74.5 µM). Also, the 50% inhibitory concentration (IC50) was above 100 µM in [3], above 20 µM in [1] and above 80 µM in assay [2].

For `N[C@@H](CCB(O)O)C(=O)O`, the MIC with Enterococcus faecalis was 8 µg/mL (≈ 54.4 µM); with Staphylococcus aureus [7] it was above 64 µg/mL; in assay [8] it was above 64 µg/mL; with Escherichia coli [4], above 64 µg/mL; in [9] it was above 64 µg/mL; against Staphylococcus aureus [10], above 64 µg/mL. Further, the MIC is above 64 µg/mL in the assay with Escherichia coli [5]; above 64 µg/mL in the assay with Staphylococcus carnosus; 3 µg/mL (≈ 20.4 µM) in the assay with Streptococcus pneumoniae; above 64 µg/mL against Staphylococcus aureus [6]; 8 µg/mL (≈ 54.4 µM) in the assay with Streptococcus pyogenes; 32 µg/mL (≈ 218 µM) against Helicobacter pylori. For the same compound, the IC50 is above 100 µM in assay [3], 0.1 µM in assay [1] and 1.6 µM in assay [2].

For `CC1(C)C2CC[C@]3(C)OB(CC[C@H](N)C(=O)NS(=O)(=O)c4ccc(N)cc4)O[C@]13C2`, the IC50 was 10 µM in assay [1] and above 80 µM in assay [2].

As to `CC1(C)C2CC[C@]3(C)OB(CC[C@H](N)C(=O)NS(=O)(=O)C(F)(F)F)O[C@]13C2`, the IC50 in assay [1] is 4.7 µM; in assay [2], 55 µM.

In turn, `CC1(C)C2CC[C@]3(C)OB(CCC(N)CC(=O)O)O[C@]13C2` (some centres undefined) gave an IC50 in assay [1] of 6.5 µM.

For `COC(=O)[C@@H](N)CCB1O[C@@]2(C)CCC3C[C@@]2(O1)C3(C)C`, the MIC in the assay on Enterococcus faecalis is 4 µg/mL (≈ 13.6 µM); against Staphylococcus aureus [7], above 64 µg/mL; in assay [8], above 64 µg/mL; in the assay on Escherichia coli [4], above 64 µg/mL; in assay [9], above 64 µg/mL; against Staphylococcus aureus [10], above 64 µg/mL. The MIC against Escherichia coli [5] is above 64 µg/mL; in the assay on Staphylococcus carnosus it was above 64 µg/mL; with Streptococcus pneumoniae it was 2 µg/mL (≈ 6.78 µM); with Staphylococcus aureus [6], above 64 µg/mL; in the assay with Streptococcus pyogenes, 8 µg/mL (≈ 27.1 µM); in the assay with Helicobacter pylori, 64 µg/mL (≈ 217 µM). In addition, the IC50 is above 100 µM in [3], 0.07 µM in assay [1] and 1.5 µM in [2].

Consider `CC(=O)N[C@@H](CCB1O[C@@]2(C)CCC3C[C@@]2(O1)C3(C)C)C(=O)O`, for which the IC50 in assay [1] is above 20 µM; in [2], above 80 µM.

For `COC(=O)[C@@H](N)CCCB1O[C@@]2(C)CCC3C[C@@]2(O1)C3(C)C`, the values for the IC50 in assay [1] and in [2] were above 20 µM and above 80 µM, respectively.

On to `CN[C@@H](CCB1O[C@@]2(C)CCC3C[C@@]2(O1)C3(C)C)C(=O)O`, for which, in assay [1], the IC50 is 1.1 µM.

On to `CC1(C)C2CC[C@]3(C)OB(CC[C@H](NC(=O)CN)C(=O)O)O[C@]13C2`, for which the MIC in the assay on Enterococcus faecalis was 8 µg/mL (≈ 23.7 µM); in the assay on Escherichia coli [4], above 64 µg/mL; against Escherichia coli [5], above 64 µg/mL; against Streptococcus pneumoniae, above 64 µg/mL; in the assay on Staphylococcus aureus [6], above 64 µg/mL; in the assay with Streptococcus pyogenes it was above 64 µg/mL. The IC50 was above 20 µM in assay [1] and above 80 µM in assay [2].

Take `CC1(C)C2CC[C@]3(C)OB(CCC[C@H](N)C(=O)O)O[C@]13C2`: the values for the IC50 in [1] and in [2] were above 20 µM and above 80 µM, respectively.

For the compound `CC(C)(C)OC(=O)NCCCB1O[C@@]2(C)CCC3C[C@@]2(O1)C3(C)C`, the MIC is above 64 µg/mL with Enterococcus faecalis; 8 µg/mL (≈ 23.7 µM) in the assay on Escherichia coli [4]; 8 µg/mL (≈ 23.7 µM) with Escherichia coli [5]; above 64 µg/mL in the assay on Staphylococcus aureus [6]; above 64 µg/mL in the assay with Streptococcus pyogenes; above 64 µg/mL against Helicobacter pylori. Moreover, the figures for the IC50 in assay [1] and in assay [2] were above 20 µM and above 80 µM, respectively.
